# Data taken from ChEMBL document CHEMBL4043093, “2-Oxo-3, 4-dihydropyrimido[4, 5-d]pyrimidinyl derivatives as new irreversible pan fibroblast growth factor receptor (FGFR) inhibitors” (Eur J Med Chem, 2017).
# Assays:
# [1] = tested on: Receptor-type tyrosine-protein kinase FLT3 (Homo sapiens), P36888 [D835H]; test: Inhibition of human partial length FLT3 D835H mutant (V592 to Y969 residues) expressed in Escherichia coli BL21 assessed as residual activity at 1000 nM after 30 mins by Kinomescan method relative to control
# Outline: (§1)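 KINOMEscan binding panel of 456 kinases, with the test compound at a single concentration of 1 µM. Read-out is Percent Control.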
# [2] = biological target: Serine/threonine-protein kinase SBK1 (Homo sapiens) (UniProt Q52WX2); test: Inhibition of wild-type human partial length SBK1 (P23 to P348 residues) expressed in HEK293 cells assessed as residual activity at 1000 nM after 30 mins by Kinomescan method relative to control; format: cell-based
# Serine/threonine-protein kinase SBK1 (Homo sapiens), sequence (Q52WX2 whole entry, the tested form may be a part): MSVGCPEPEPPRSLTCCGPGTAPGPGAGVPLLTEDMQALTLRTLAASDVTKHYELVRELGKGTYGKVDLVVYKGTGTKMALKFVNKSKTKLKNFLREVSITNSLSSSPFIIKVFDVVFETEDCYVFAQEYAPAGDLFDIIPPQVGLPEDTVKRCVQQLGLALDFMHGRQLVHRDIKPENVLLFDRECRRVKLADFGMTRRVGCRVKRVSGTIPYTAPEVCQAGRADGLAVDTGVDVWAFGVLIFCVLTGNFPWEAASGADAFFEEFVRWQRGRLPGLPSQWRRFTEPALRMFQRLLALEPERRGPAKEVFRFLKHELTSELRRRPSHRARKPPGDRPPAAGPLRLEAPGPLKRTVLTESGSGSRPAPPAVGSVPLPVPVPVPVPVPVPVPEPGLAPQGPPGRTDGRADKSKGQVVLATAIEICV
# [3] = biological target: Homeodomain-interacting protein kinase 1 (Homo sapiens) (UniProt Q86Z02); test: Inhibition of wild-type human partial length HIPK1 (M146 to I555 residues) expressed in HEK293 cells assessed as residual activity at 1000 nM after 30 mins by Kinomescan method relative to control; format: cell-based
# [4] = biological target: MAP kinase-interacting serine/threonine-protein kinase 2 (Homo sapiens) (UniProt Q9HBH9); test: Inhibition of wild-type human partial length MKNK2 (G63 to S388 residues) expressed in HEK293 cells assessed as residual activity at 1000 nM after 30 mins by Kinomescan method relative to control; format: cell-based
# [5] = biological target: Ribosomal protein S6 kinase alpha-4 (Homo sapiens) (UniProt O75676); test: Inhibition of wild-type human partial length N-terminal RPS6KA4 kinase domain 1 expressed in Escherichia coli BL21 assessed as residual activity at 1000 nM after 30 mins by Kinomescan method relative to control
# [6] = biological target: MAP/microtubule affinity-regulating kinase 4 (Homo sapiens) (UniProt Q96L34); test: Inhibition of wild-type human partial length MARK4 (K29 to G340 residues) expressed in Escherichia coli BL21 assessed as residual activity at 1000 nM after 30 mins by Kinomescan method relative to control
# [7] = biological target: Leucine-rich repeat serine/threonine-protein kinase 2 (Homo sapiens) (UniProt Q5S007); test: Inhibition of wild-type human partial length LRRK2 (H970 to E2527 residues) expressed in HEK293 cells assessed as residual activity at 1000 nM after 30 mins by Kinomescan method relative to control; format: cell-based
# Leucine-rich repeat serine/threonine-protein kinase 2 (Homo sapiens), sequence (Q5S007 whole entry, the tested form may be a part): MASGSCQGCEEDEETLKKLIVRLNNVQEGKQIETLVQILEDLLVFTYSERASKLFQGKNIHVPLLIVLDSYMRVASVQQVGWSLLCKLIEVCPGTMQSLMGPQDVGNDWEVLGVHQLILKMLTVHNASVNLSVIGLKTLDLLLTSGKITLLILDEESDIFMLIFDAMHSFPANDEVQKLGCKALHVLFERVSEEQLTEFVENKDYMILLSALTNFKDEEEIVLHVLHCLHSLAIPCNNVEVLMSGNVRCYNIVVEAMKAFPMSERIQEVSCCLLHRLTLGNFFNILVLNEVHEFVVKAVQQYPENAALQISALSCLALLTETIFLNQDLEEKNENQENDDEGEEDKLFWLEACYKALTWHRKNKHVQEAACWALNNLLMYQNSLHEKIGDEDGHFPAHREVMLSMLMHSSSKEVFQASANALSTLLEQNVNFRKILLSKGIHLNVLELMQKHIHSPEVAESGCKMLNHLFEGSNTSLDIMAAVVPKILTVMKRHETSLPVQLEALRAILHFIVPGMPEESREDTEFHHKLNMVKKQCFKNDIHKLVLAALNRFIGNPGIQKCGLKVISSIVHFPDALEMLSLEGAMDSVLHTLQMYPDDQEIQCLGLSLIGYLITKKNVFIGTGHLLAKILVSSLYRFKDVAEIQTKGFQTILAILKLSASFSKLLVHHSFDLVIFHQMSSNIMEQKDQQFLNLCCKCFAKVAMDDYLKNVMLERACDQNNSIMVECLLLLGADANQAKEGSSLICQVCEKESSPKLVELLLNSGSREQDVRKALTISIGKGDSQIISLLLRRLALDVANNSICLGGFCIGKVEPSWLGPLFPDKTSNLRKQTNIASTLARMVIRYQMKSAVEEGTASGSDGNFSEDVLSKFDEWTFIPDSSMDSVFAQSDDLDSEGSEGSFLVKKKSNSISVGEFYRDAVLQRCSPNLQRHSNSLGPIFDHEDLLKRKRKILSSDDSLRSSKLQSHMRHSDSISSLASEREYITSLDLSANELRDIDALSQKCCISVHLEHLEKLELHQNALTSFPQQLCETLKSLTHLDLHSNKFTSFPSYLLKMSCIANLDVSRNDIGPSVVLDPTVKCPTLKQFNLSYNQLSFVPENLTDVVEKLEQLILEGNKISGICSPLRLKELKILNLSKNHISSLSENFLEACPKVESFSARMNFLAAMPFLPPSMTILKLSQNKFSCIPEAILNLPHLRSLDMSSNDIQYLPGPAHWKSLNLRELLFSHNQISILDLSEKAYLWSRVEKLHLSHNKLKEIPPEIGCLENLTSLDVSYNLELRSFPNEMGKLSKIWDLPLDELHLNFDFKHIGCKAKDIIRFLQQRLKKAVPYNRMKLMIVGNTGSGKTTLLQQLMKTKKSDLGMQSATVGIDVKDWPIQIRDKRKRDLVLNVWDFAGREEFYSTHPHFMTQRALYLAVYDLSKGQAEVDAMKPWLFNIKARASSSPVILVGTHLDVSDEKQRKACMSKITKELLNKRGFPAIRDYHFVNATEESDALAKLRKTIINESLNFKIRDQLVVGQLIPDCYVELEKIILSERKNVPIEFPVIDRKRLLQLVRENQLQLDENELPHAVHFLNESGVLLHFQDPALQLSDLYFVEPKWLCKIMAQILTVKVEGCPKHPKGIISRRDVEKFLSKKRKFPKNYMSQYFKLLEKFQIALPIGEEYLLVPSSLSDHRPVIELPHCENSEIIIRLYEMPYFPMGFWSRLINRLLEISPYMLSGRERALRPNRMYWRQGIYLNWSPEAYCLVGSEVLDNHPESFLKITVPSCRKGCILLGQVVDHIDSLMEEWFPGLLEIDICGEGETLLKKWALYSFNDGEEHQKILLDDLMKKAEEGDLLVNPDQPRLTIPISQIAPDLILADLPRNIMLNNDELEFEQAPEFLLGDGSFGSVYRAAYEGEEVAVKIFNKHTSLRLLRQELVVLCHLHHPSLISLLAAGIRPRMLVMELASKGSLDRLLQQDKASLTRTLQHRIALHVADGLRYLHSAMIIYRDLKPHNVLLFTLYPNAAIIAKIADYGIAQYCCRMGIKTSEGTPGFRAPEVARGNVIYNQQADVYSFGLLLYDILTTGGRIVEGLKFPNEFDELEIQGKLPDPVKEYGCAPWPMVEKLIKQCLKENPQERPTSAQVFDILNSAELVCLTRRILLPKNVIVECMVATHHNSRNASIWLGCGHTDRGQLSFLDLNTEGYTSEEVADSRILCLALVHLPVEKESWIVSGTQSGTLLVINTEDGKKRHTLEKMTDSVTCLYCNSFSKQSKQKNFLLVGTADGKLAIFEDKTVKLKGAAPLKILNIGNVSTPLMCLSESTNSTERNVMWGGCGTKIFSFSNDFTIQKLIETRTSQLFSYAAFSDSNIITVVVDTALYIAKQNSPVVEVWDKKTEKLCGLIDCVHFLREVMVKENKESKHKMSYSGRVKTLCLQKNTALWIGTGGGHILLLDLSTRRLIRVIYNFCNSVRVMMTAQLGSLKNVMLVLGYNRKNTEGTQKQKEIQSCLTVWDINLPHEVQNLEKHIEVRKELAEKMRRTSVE
# [8] = biological target: G protein-coupled receptor kinase 3 (Homo sapiens) (UniProt P35626); test: Inhibition of wild-type human full length GRK3 (M1 to L688 residues) expressed in HEK293 cells assessed as residual activity at 1000 nM after 30 mins by Kinomescan method relative to control; format: cell-based
# Outline: (§2)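 Single-concentration screen at 1 µM across a 456-kinase KINOMEscan panel. The read-out is Percent Control for each kinase.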
# [9] = biological target: 5'-AMP-activated protein kinase catalytic subunit alpha-2 (Homo sapiens) (UniProt P54646); test: Inhibition of wild-type human partial length AMPK alpha2 (M1 to E306 residues) expressed in Escherichia coli BL21 assessed as residual activity at 1000 nM after 30 mins by Kinomescan method relative to control
# [10] = biological target: Mitogen-activated protein kinase kinase kinase 10 (Homo sapiens) (UniProt Q02779); test: Inhibition of wild-type human partial length MLK2 (V52 to W380 residues) expressed in Escherichia coli BL21 assessed as residual activity at 1000 nM after 30 mins by Kinomescan method relative to control
# Mitogen-activated protein kinase kinase kinase 10 (Homo sapiens), sequence (Q02779 whole entry, looked up, the tested form may be a part): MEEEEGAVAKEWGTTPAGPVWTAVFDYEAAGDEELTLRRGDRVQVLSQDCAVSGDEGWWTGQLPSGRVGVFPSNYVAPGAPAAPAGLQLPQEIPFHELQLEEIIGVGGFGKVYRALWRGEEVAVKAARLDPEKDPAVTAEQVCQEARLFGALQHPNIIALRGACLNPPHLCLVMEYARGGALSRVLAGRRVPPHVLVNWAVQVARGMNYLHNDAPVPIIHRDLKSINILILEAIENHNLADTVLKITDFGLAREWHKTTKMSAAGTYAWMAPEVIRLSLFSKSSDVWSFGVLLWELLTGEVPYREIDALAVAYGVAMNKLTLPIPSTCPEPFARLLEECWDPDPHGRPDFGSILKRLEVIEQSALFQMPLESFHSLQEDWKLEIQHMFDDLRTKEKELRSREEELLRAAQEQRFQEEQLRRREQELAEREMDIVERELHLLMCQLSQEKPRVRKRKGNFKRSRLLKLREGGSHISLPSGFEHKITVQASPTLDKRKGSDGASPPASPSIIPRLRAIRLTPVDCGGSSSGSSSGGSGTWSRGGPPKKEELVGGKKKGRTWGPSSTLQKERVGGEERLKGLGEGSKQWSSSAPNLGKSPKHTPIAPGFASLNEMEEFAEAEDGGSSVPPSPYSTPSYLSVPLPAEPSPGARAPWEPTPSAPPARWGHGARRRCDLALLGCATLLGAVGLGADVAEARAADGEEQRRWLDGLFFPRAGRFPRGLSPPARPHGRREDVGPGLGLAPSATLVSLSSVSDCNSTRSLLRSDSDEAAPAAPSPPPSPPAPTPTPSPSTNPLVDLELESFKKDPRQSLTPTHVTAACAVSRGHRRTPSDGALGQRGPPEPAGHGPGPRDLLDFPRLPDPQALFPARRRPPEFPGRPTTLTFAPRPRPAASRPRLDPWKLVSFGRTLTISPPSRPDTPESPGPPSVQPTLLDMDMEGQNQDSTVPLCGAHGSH
# [11] = biological target: Cyclin-dependent kinase-like 3 (Homo sapiens) (UniProt Q8IVW4); test: Inhibition of wild-type human partial length CDKL3 (M1 to D327 residues) expressed in Escherichia coli BL21 assessed as residual activity at 1000 nM after 30 mins by Kinomescan method relative to control
# [12] = tested on: Mast/stem cell growth factor receptor Kit (Homo sapiens), P10721 [D816V]; test: Inhibition of human partial length KIT D816V mutant (I571 to D952 residues) expressed in Escherichia coli BL21 assessed as residual activity at 1000 nM after 30 mins by Kinomescan method relative to control; outline: as §1
# Mast/stem cell growth factor receptor Kit (Homo sapiens), P10721 [D816V], sequence (P10721 whole entry D816V, the tested form may be a part): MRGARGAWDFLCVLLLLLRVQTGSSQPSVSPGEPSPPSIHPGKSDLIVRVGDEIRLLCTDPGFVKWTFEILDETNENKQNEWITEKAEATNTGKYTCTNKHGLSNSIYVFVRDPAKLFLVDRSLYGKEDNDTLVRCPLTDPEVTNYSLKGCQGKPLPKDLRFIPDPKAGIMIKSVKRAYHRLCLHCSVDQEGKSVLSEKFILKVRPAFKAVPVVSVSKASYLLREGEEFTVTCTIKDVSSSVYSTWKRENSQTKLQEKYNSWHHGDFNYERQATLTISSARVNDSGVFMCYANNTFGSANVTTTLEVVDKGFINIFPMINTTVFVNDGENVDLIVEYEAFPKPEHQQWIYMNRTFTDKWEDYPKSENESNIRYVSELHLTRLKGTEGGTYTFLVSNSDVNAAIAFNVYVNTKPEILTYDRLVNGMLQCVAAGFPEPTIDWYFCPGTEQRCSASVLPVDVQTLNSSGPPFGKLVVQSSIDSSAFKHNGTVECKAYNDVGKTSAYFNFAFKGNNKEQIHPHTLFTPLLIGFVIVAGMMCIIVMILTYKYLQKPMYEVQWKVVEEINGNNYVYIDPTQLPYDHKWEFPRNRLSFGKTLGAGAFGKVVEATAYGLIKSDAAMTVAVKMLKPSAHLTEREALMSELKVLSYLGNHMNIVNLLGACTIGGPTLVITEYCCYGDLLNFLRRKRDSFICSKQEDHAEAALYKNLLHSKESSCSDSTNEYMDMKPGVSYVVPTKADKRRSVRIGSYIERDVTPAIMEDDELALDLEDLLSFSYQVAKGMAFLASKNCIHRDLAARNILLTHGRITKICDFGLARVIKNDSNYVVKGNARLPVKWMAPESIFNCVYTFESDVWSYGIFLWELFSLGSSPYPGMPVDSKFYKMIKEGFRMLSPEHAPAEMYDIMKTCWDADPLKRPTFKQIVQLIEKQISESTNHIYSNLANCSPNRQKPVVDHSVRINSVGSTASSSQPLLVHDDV
# [13] = biological target: Dual specificity mitogen-activated protein kinase kinase 2 (Homo sapiens) (UniProt P36507); test: Inhibition of wild-type human full length MEK2 (M1 to V400 residues) expressed in HEK293 cells assessed as residual activity at 1000 nM after 30 mins by Kinomescan method relative to control; format: cell-based; outline: as §2
# [14] = biological target: Phosphatidylinositol 4,5-bisphosphate 3-kinase catalytic subunit delta isoform (Homo sapiens) (UniProt O00329); test: Inhibition of wild-type human partial length PIK3CD (R108 to Q1044 residues) expressed in HEK293 cells assessed as residual activity at 1000 nM after 30 mins by Kinomescan method relative to control; format: cell-based
# [15] = biological target: Serine/threonine-protein kinase DCLK1 (Homo sapiens) (UniProt O15075); test: Inhibition of wild-type human partial length DCAMKL1 (L270 to A662 residues) expressed in HEK293 cells assessed as residual activity at 1000 nM after 30 mins by Kinomescan method relative to control; format: cell-based
# Homo sapiens = species on record: Homo sapiens; test: Inhibition of human partial length FLT3 ITD/F691L double mutant expressed in Escherichia coli BL21 assessed as residual activity at 1000 nM after 30 mins by Kinomescan method relative to control; outline: as §1
# [16] = biological target: Ankyrin repeat and protein kinase domain-containing protein 1 (Homo sapiens) (UniProt Q8NFD2); test: Inhibition of wild-type human partial length ANKK1 (M1 to A305 residues) expressed in HEK293 cells assessed as residual activity at 1000 nM after 30 mins by Kinomescan method relative to control; format: cell-based
# [17] = biological target: Serine/threonine-protein kinase PAK 5 (Homo sapiens) (UniProt Q9P286); test: Inhibition of wild-type human partial length PAK7 (Y400 to H719 residues) expressed in Escherichia coli BL21 assessed as residual activity at 1000 nM after 30 mins by Kinomescan method relative to control
# [18] = biological target: cGMP-dependent protein kinase 1 (Homo sapiens) (UniProt Q13976); test: Inhibition of wild-type human partial length PRKG1 (L339 to F686 residues) expressed in Escherichia coli BL21 assessed as residual activity at 1000 nM after 30 mins by Kinomescan method relative to control
# [19] = biological target: TGF-beta receptor type-2 (Homo sapiens) (UniProt P37173); test: Inhibition of wild-type human partial length TGFBR2 (I218 to K567 residues) expressed in Escherichia coli BL21 assessed as residual activity at 1000 nM after 30 mins by Kinomescan method relative to control
# [20] = biological target: Ephrin type-B receptor 2 (Homo sapiens) (UniProt P29323); test: Inhibition of wild-type human partial length EPHB2 (I597 to L902 residues) expressed in Escherichia coli BL21 assessed as residual activity at 1000 nM after 30 mins by Kinomescan method relative to control
# [21] = biological target: Cyclin-dependent kinase 17 (Homo sapiens) (UniProt Q00537); test: Inhibition of wild-type human full length PCTK2 (M1 to F523 residues) expressed in Escherichia coli BL21 assessed as residual activity at 1000 nM after 30 mins by Kinomescan method relative to control; outline: as §2
smiles,measurement,setting,value
COc1cc(OC)c(Cl)c(N2Cc3cnc(Nc4ccc(F)cc4)nc3N(C3CCN(C(=O)/C=C/CN(C)C)CC3)C2=O)c1Cl,Activity,[1],100%
same,Activity,[2],90%
same,Activity,[3],100%
same,Activity,[4],86%
same,Activity,[5],97%
same,Activity,[6],87%
same,Activity,[7],100%
same,Activity,[8],100%
same,Activity,[9],89%
same,Activity,[10],94%
same,Activity,[11],89%
same,Activity,[12],41%
same,Activity,[13],89%
same,Activity,[14],93%
same,Activity,[15],95%
same,Activity,Homo sapiens,90%
same,Activity,[16],96%
same,Activity,[17],88%
same,Activity,[18],100%
same,Activity,[19],91%
same,Activity,[20],99%
same,Activity,[21],90%
